ChEMBL document CHEMBL1681788, “Effect of structural modification in the amine portion of substituted aminobutyl-benzamides as ligands for binding σ1 and σ2 receptors” (Bioorg Med Chem, 2011)

Experiments:
[1] = biological target: Sigma non-opioid intracellular receptor 1 (Cavia porcellus, UniProt Q60492); assay: Displacement of [3H]-(+)-pentazocine from Sigma1-receptor in guinea pig brain membrane; assay type: cell membranes
How it was run: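 Competition binding with [3H](+)-PTZ as radioligand on membranes from fresh-frozen male English Hartley guinea pig brain. Duplicates, repeated four times. Test compounds came from 10^-3 M stocks in acidified 1% EtOH/water.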

[2] = Displacement of [3H]ditolylguanidine from sigma2 receptor in guinea pig brain membrane; assay type: cell membranes, Cavia porcellus
How it was run: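 [3H]DTG competition binding with 500 nM (+)-PTZ present to mask σ1 sites, on fresh-frozen male English Hartley guinea pig brain membranes. Duplicate wells, four repeats. Compound stocks were 10^-3 M in acidified 1% EtOH/water.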

[3] = Chemical stability of the compound assessed as compound remaining after 16 hrs by HPLC analysis; assay type: physicochemical; conditions: read-out: Activity
How it was run: (§1)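 Compounds held at 10^-3 M in aqueous stock buffer of 1% EtOH with AcOH: 2.5% AcOH generally, 0.1% AcOH for the HCl and oxalate salts. Stored in stock buffer, then purity analysed by analytical HPLC at the stated time point (16 h, 44 h or 25 days).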

[4] = Chemical stability of the compound assessed as decomposition after 25 days by HPLC analysis; assay type: physicochemical; conditions: 600 h; how it was run: as §1
[5] = tested on: sigma1/sigma2 receptors (Cavia porcellus); assay: Selectivity ratio, ratio of Ki for guinea pig sigma1 receptor to Ki for guinea pig sigma2 receptor
[6] = Chemical stability of the compound assessed as compound remaining after 44 hrs by HPLC analysis; assay type: physicochemical; conditions: read-out: Activity; how it was run: as §1

Sequence of Sigma non-opioid intracellular receptor 1 (Q60492 whole entry): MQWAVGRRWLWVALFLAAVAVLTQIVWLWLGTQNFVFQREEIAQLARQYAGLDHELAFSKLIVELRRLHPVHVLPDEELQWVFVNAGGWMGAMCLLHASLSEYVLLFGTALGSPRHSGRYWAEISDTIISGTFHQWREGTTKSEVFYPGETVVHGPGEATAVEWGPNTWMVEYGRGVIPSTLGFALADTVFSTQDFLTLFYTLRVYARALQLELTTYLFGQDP

| Structure (SMILES) | Ki [1] | Ki [2] | remaining at 16 h [3] | Stability [4] | Ratio Ki [5] | remaining at 44 h [6] |
| --- | --- | --- | --- | --- | --- | --- |
| COc1cc2c(cc1OC)N(CCCCNC(=O)c1cc(Br)cc(OC)c1OC)CC2 | 4520 nM | 9680 nM | 86% | Unstable | 0.47 | – |
| COc1ccc(CCNCCCCNC(=O)c2cc(Br)cc(OC)c2OC)cc1OC | – | 4620 nM | – | – | 0.2 | – |
| COc1cc2c(cc1OC)N(CCCCNC(=O)c1cc(Br)cc(OC)c1OC)CCC2 | 4500 nM | 5820 nM | 90% | – | 0.77 | 38% |
| COc1cc2c(cc1OC)CN(CCCCNC(=O)c1cc(Br)cc(OC)c1OC)C2 | 1440 nM | 0.82 nM | – | – | 1760 | – |
| COc1ccc(CCN(C)CCCCNC(=O)c2cc(Br)cc(OC)c2OC)cc1OC | – | 2130 nM | – | – | – | – |
| COc1cc2c(cc1OC)CN(CCCCNC(=O)c1cc(Br)cc(OC)c1OC)CC2 | – | 2.7 nM | – | – | – | – |
| COc1ccc(CCN2CCN(CCCc3ccccc3)CC2)cc1OC [[11C]SA4503] | – | 89.5 nM | – | – | – | – |
| COc1cc2c(cc1OC)N(CCCCNC(=O)c1cc(Br)cc(OC)c1OC)CCCC2 | 2560 nM | 8960 nM | – | – | – | – |
| COc1cc2c(cc1OC)CN(CCCCNC(=O)c1cc(Br)cc(OC)c1OC)CCC2 | 2070 nM | 315 nM | – | – | 6.58 | – |
| COc1cc2c(cc1OC)CCN(CCCCNC(=O)c1cc(Br)cc(OC)c1OC)CC2 | 5070 nM | 734 nM | – | – | 8.5 | – |
